Legend:
[1] = target: Epidermal growth factor receptor (Homo sapiens, UniProt P00533); test: Inhibition of EGF-stimulated EGFR tyrosine kinase activity using plasma membrane vesicles shed from cultured human A431 carcinoma cells; assay type: functional, cell-based, A-431
Outline: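 EGFR source: A431 shed membrane vesicles, solubilized in 4% Triton X-100/10% glycerol, 10 μg total protein per reaction. Final buffer: 20 mM HEPES pH 7.4, 15 mM MgCl₂, 4 mM MnCl₂, 0.02% BSA, 5 μM ATP with [γ-³²P]ATP, Glu:Ala:Tyr (6:3:1) copolymer substrate, 250 ng EGF. Run 10 min at room temperature, stopped with cold TCA/pyrophosphate. Filter-bound ³²P counted. IC50 is 50% reduction of incorporation. Autophosphorylation controls included.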

Swiss 3T3 (Mus musculus) = test: Inhibition of Swiss 3T3 mouse fibroblast proliferation

Sequence of Epidermal growth factor receptor (P00533 whole entry): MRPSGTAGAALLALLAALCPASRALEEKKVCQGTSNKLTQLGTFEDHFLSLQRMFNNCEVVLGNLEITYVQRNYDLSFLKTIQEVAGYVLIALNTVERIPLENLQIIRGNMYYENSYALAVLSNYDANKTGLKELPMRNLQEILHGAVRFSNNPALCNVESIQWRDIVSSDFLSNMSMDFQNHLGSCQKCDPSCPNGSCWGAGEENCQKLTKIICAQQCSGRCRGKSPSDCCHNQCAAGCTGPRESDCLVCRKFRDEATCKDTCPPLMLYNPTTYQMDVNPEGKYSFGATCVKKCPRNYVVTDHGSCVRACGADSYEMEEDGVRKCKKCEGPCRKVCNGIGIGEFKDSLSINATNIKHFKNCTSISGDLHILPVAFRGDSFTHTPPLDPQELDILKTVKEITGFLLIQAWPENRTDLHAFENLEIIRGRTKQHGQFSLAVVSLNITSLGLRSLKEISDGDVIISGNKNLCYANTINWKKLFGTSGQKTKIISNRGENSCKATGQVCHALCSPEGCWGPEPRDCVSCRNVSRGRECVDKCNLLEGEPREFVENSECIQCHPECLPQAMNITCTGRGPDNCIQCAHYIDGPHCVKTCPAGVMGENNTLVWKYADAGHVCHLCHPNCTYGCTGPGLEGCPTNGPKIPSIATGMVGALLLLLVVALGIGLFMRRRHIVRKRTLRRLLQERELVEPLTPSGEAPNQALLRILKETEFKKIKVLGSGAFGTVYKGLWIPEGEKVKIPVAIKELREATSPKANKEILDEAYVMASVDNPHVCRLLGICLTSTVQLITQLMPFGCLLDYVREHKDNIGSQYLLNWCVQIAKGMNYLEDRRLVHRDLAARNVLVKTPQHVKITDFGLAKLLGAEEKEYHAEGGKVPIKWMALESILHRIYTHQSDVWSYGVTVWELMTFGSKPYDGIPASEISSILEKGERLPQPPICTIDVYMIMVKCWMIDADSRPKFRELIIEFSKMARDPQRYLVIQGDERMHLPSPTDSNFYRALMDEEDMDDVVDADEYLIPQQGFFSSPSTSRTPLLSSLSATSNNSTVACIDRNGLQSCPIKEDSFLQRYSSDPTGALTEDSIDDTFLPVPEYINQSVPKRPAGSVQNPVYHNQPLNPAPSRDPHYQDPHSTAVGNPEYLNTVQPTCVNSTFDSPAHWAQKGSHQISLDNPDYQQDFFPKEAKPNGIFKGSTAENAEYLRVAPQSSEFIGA

| SMILES | IC50 [1] [µM] | IC50 (Swiss 3T3 (Mus musculus)) [µM] |
| --- | --- | --- |
| COC(=O)CCCC1C(=S)Nc2ccccc21 (centres undefined) | > 100 |  |
| O=C(O)CCCC1C(=S)Nc2ccccc21 (centres undefined) | 6.7 |  |
| COC(=O)Cc1c(SSc2[nH]c3ccccc3c2CC(=O)OC)[nH]c2ccccc12 |  | 2.3 |
| COC(=O)CCN1C(=S)C(CCC(=O)OC)(CCC(=O)OC)c2ccccc21 | > 100 |  |
| CN1C(=S)C(CCCC(=O)O)c2ccccc21 (centres undefined) | > 100 |  |
| COC(=O)CC1C(=S)Nc2ccccc21 (centres undefined) | 100 |  |
| CN1C(=S)C(CCC(=O)O)c2ccccc21 (centres undefined) | 6.7 |  |
| COC(=O)CCc1c(SSc2c(CCC(=O)OC)c3ccccc3n2C)n(C)c2ccccc12 | > 100 | 5.2 |
| Cn1c(SSc2c(CC(=O)O)c3ccccc3n2C)c(CC(=O)O)c2ccccc21 | 53 | 36 |
| COC(=O)CCC1(CCC(=O)OC)C(=S)Nc2ccccc21 | > 100 |  |
| COC(=O)CCCC1C(=S)N(C)c2ccccc21 (centres undefined) | > 100 |  |
| CN1C(=S)C(CC(=O)O)c2ccccc21 (centres undefined) | > 100 |  |
| COC(=O)CCCc1c(SSc2[nH]c3ccccc3c2CCCC(=O)OC)[nH]c2ccccc12 | > 100 |  |
| COC(=O)CCc1c(SSc2[nH]c3ccccc3c2CCC(=O)OC)[nH]c2ccccc12 | 21 | 7.4 |
| Cc1cccc2c(CCC(=O)O)c(SSc3[nH]c4c(C)cccc4c3CCC(=O)O)[nH]c12 | 1.5 |  |
| O=C(O)Cc1c(SSc2[nH]c3ccccc3c2CC(=O)O)[nH]c2ccccc12 | 10.2 | > 50 |
| Cc1ccc2[nH]c(SSc3[nH]c4ccc(C)cc4c3CCC(=O)O)c(CCC(=O)O)c2c1 |  | > 50 |
| COC(=O)Cc1c(Sc2c(CC(=O)OC)c3ccccc3n2C)n(C)c2ccccc12 | > 100 |  |
| COC(=O)CCC1C(S)=Nc2ccccc21 (centres undefined) | > 100 | 16 |
| O=C(O)CCC1C(S)=Nc2ccccc21 (centres undefined) | 1.62 | 64 |
| O=C(O)CCc1c(SSc2[nH]c3ccccc3c2CCC(=O)O)[nH]c2ccccc12 | 4.2 | 59 |
| Cn1c(SSc2c(CCC(=O)O)c3ccccc3n2C)c(CCC(=O)O)c2ccccc21 | 3.1 |  |
| O=CN/C=C/c1cc(O)ccc1O [ERBSTATIN] | 2 |  |
| O=C(O)Cc1c(SSSc2[nH]c3ccccc3c2CC(=O)O)[nH]c2ccccc12 |  | 8 |
| COC(=O)Cc1c(SSc2c(CC(=O)OC)c3ccccc3n2C)n(C)c2ccccc12 | 33 |  |
| COC(=O)CCC1C(=S)N(C)c2ccccc21 (centres undefined) | > 100 |  |
| COC(=O)CC1C(=S)N(C)c2ccccc21 (centres undefined) | > 100 |  |
| COC(=O)CCCc1c(SSc2c(CCCC(=O)OC)c3ccccc3n2C)n(C)c2ccccc12 | > 100 | 1.8 |
| COC(=O)Cc1c(SSSc2[nH]c3ccccc3c2CC(=O)OC)[nH]c2ccccc12 | 35 | 1 |
| O=C(O)CCC1(CCC(=O)O)C(=S)Nc2ccccc21 | > 100 |  |
